Measured values published in ChEMBL document CHEMBL1155420, “Synthesis, antibacterial and antifungal activities of some carbazole derivatives” (2010).
In brackets after ≈: the same amount, converted by molar mass.

What was measured:
Assay type in all cases: functional
Escherichia coli = assay: Antibacterial activity against Escherichia coli ATCC 25922 after 24 hrs by two fold serial dilution method; settings: ATCC 25922, 24 h
Procedure, shortened: (§1)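 MICs determined by modified microbroth twofold dilution per NCCLS. Compounds were tested at 512, 256, 128, 64, 32, 16, 8, 4, 2, 1 and 0.5 µg/mL. Dilutions were inoculated and incubated at 37 °C for 24 h. A DMSO solvent control in test medium was run at the same dilutions.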

Pseudomonas aeruginosa = assay: Antibacterial activity against Pseudomonas aeruginosa ATCC 27853 after 24 hrs by two fold serial dilution method; settings: ATCC 27853, 24 h; procedure, shortened: as §1
Staphylococcus aureus [1] = assay: Antibacterial activity against Methicillin-Resistant Staphylococcus aureus subsp. aureus N315 after 24 hrs by two fold serial dilution method; settings: N315, 24 h
Procedure, shortened: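 Modified microbroth dilution following National Committee for Clinical Laboratory Standards methods. Twofold serial dilutions were set at 512, 256, 128, 64, 32, 16, 8, 4, 2, 1 and 0.5. Dilutions were inoculated with strain N315 and incubated at 37 °C for 24 h. A solvent control used medium with DMSO at the same dilutions. Read-out was the MIC.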

Staphylococcus aureus [2] = assay: Antibacterial activity against Staphylococcus aureus ATCC 29213 after 24 hrs by two fold serial dilution method; settings: ATCC 29213, 24 h; procedure, shortened: as §1
Proteus vulgaris = assay: Antibacterial activity against Proteus vulgaris ATCC 49027 after 24 hrs by two fold serial dilution method; settings: ATCC 49027, 24 h; procedure, shortened: as §1
Bacillus subtilis = assay: Antibacterial activity against Bacillus subtilis ATCC 21216 after 24 hrs by two fold serial dilution method; settings: ATCC 21216, 24 h; procedure, shortened: as §1
Aspergillus fumigatus = assay: Antifungal activity against Aspergillus fumigatus ATCC 96918 after 24 hrs by two fold serial dilution method; settings: ATCC 96918, 24 h
Procedure, shortened: (§2)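 Modified NCCLS microbroth dilution, with eleven compound concentrations from 0.5 to 512 µg/mL. Dilutions were inoculated and incubated at 35 °C for 24 h. MIC50 was taken as the first well showing about 50% growth reduction versus the drug-free well.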

Candida albicans = assay: Antifungal activity against Candida albicans ATCC 76615 after 24 hrs by two fold serial dilution method; settings: ATCC 76615, 24 h; procedure, shortened: as §2

Row | Compound | MIC50 (Escherichia coli) [µg/mL] | MIC50 (Pseudomonas aeruginosa) [µg/mL] | MIC50 (Staphylococcus aureus [1]) [µg/mL] | MIC50 (Staphylococcus aureus [2]) [µg/mL] | MIC50 (Proteus vulgaris) [µg/mL] | MIC50 (Bacillus subtilis) [µg/mL] | MIC50 (Aspergillus fumigatus) [µg/mL] | MIC50 (Candida albicans) [µg/mL]
1 | O=C(N[C@H](CO)[C@H](O)c1ccc([N+](=O)[O-])cc1)C(Cl)Cl [CHLORAMPHENICOL] | 64 (≈ 198 µM) | > 512 | 8 (≈ 24.8 µM) | 64 (≈ 198 µM) | 16 (≈ 49.5 µM) | > 512 |  | 
2 | c1ccc2c(c1)c1ccccc1n2CCCCn1c2ccccc2c2ccccc21 | > 512 | > 512 | > 512 | > 512 | 64 (≈ 165 µM) | > 512 | > 512 | > 512
3 | c1ccc2c(c1)c1ccccc1n2CCCCCCn1cncn1 | 16 (≈ 50.2 µM) | 32 (≈ 100 µM) | 64 (≈ 201 µM) | 32 (≈ 100 µM) | > 512 | > 512 | > 512 | 2 (≈ 6.28 µM)
4 | BrCCCCCCn1c2ccccc2c2ccccc21 | > 512 | > 512 | > 512 | 128 (≈ 388 µM) | > 512 | > 512 | 512 (≈ 1550 µM) | > 512
5 | c1ccc2c(c1)c1ccccc1n2CCCCCCn1ccnc1 | 4 (≈ 12.6 µM) | 1 (≈ 3.15 µM) | 8 (≈ 25.2 µM) | 8 (≈ 25.2 µM) | 1 (≈ 3.15 µM) | 8 (≈ 25.2 µM) | 128 (≈ 403 µM) | 16 (≈ 50.4 µM)
6 | BrCc1ccc(Cn2c3ccccc3c3ccccc32)cc1 | 256 (≈ 731 µM) | 256 (≈ 731 µM) | > 512 | 128 (≈ 365 µM) | 512 (≈ 1460 µM) | 256 (≈ 731 µM) | > 512 | > 512
7 | c1ccc2c(c1)c1ccccc1n2Cc1ccc(Cn2ccnc2)cc1 | 8 (≈ 23.7 µM) | 1 (≈ 2.96 µM) | 8 (≈ 23.7 µM) | 1 (≈ 2.96 µM) | 4 (≈ 11.9 µM) | 4 (≈ 11.9 µM) | > 512 | 16 (≈ 47.4 µM)
8 | c1ccc2c(c1)c1ccccc1n2CCCCCCn1c2ccccc2c2ccccc21 | > 512 | > 512 | > 512 | 128 (≈ 307 µM) | > 512 | > 512 | 256 (≈ 615 µM) | > 512
9 | c1ccc2c(c1)c1ccccc1n2Cc1ccc(Cn2c3ccccc3c3ccccc32)cc1 | > 512 | > 512 | > 512 | 256 (≈ 586 µM) | > 512 | > 512 | > 512 | > 512
10 | OC(Cn1cncn1)(Cn1cncn1)c1ccc(F)cc1F [FLUCONAZOLE] |  |  |  |  |  |  | 512 (≈ 1670 µM) | 0.5 (≈ 1.63 µM)
11 | c1ccc2c(c1)c1ccccc1n2CCCCn1cncn1 | 32 (≈ 110 µM) | 128 (≈ 441 µM) | > 512 | 256 (≈ 882 µM) | > 512 | > 512 | > 512 | 2 (≈ 6.89 µM)
12 | CCn1cc(C(=O)O)c(=O)c2cc(F)c(N3CCNCC3)cc21 [NORFLOXACIN] | 0.5 (≈ 1.57 µM) | 2 (≈ 6.26 µM) | 1 (≈ 3.13 µM) | 8 (≈ 25.1 µM) | 1 (≈ 3.13 µM) | 1 (≈ 3.13 µM) |  | 
13 | c1ccc2c(c1)c1ccccc1n2CCCCn1ccnc1 | 8 (≈ 27.6 µM) | 1 (≈ 3.46 µM) | 4 (≈ 13.8 µM) | 2 (≈ 6.91 µM) | 1 (≈ 3.46 µM) | 4 (≈ 13.8 µM) | 64 (≈ 221 µM) | 16 (≈ 55.3 µM)
14 | BrCCCCn1c2ccccc2c2ccccc21 | > 512 | 128 (≈ 424 µM) | > 512 | 256 (≈ 847 µM) | > 512 | > 512 | > 512 | 512 (≈ 1690 µM)
15 | c1ccc2c(c1)c1ccccc1n2Cc1ccc(Cn2cncn2)cc1 | 32 (≈ 94.6 µM) | > 512 | > 512 | 256 (≈ 756 µM) | > 512 | > 512 | > 512 | 4 (≈ 11.8 µM)
16 | Clc1ccc(C[n+]2cnn(Cc3ccc(Cn4c5ccccc5c5ccccc54)cc3)c2)c(Cl)c1.[Cl-] | 2 | 4 | 8 | 2 | 8 | 2 | 64 | 32
